Publication PMC7029422 (Bioorganic & medicinal chemistry, 2020)
“Also recorded” adds a separate entry of the source.

Legend:
[1] = test system: MDA-MB-435 human melanoma cells; assay: Cytotoxicity against MDA-MB-435 cells; format: cell-based; conditions: MDA-MB-435, 72 h, read-out: IC50 value toward the MDA-MB-435 human melanoma cells
[2] = target: Na^+/K^+-ATPase (adenosine 5′-triphosphatase from porcine cerebral cortex); conditions: read-out: Na+/K+-ATPase activity inhibition, IC50; previous investigation; cited from earlier work
[3] = test system: OVCAR3 human ovarian cancer cells; assay: Cytotoxicity against OVCAR3 cells; format: cell-based; conditions: OVCAR-3, 72 h, read-out: IC50 value toward the OVCAR3 human ovarian cancer cells
[4] = test system: glucose uptake in H1299 human lung cancer cells; assay: Glucose uptake assay; format: cell-based; conditions: 30 μM, 15 min treatment; WZB117 30 μM as positive control
Summary of the method: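 H1299 cells (DMEM, 25 mM glucose, 10% FBS, 37 °C, 5% CO2) in 24-well plates; washed, serum-starved in FBS-free DMEM 1.5 h, then 30 min in glucose-free KRP. Test compound at final 30 μM for 15 min. Uptake then started with 37 MBq/L 2-deoxy-D-[3H]glucose plus 1 mM glucose (final) for 40 min. Stopped with PBS; lysate radioactivity counted by liquid scintillation. Triplicate, three independent experiments; Student's t-test versus vehicle.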

[5] = test system: HT-29 human colon cancer cells; assay: Cytotoxicity against HT-29 cells; format: cell-based; conditions: HT-29, 72 h, read-out: IC50 value toward the HT-29 human colon cancer cells

SMILES	IC50 [1] [nM]	IC50 [2] [nM]	IC50 [3] [nM]	Inhibition of glucose uptake/transport in H1299 cells [4]	IC50 [5] [nM]
CO[C@H]1[C@H](O[C@H]2CC[C@]3(C=O)[C@H]4CC[C@]5(C)[C@](O)(C6=CC(=O)OC6)CC[C@]5(O)[C@@H]4CC[C@]3(O)C2)O[C@H](C)[C@H](O)[C@@H]1OC [Compound 1, (3β)-3-[(2,3-di-O-methyl-β-D-fucopyranosyl)oxy]-5β,14β,17β-trihydroxy-19-oxo-17-epi-card-20(22)-enolide]	> 20000				
CO[C@H]1[C@H](O[C@H]2CC[C@]3(C=O)[C@H]4CC[C@]5(C)[C@@H](C6=CC(=O)OC6)CC[C@]5(O)[C@@H]4CC[C@]3(O)C2)O[C@H](C)[C@H](O)[C@@H]1OC [Compound 3, (+)-strebloside]		160	130	did not inhibit glucose uptake; also recorded: did not inhibit glucose transport	170
CO[C@H]1[C@H](O[C@H]2CC[C@]3(C=O)[C@H]4CC[C@]5(C)[C@@H]6CC[C@]5(O[C@H]5OC(=O)C[C@H]56)[C@@H]4CC[C@]3(O)C2)O[C@H](C)[C@H](O)[C@@H]1OC [Compound 3a, (+)-20,22-dihydro-14,21-epoxystrebloside]	> 20000				
CC(=O)O[C@H]1C(=O)[C@@]2(C)[C@H]([C@H](OC(=O)c3ccccc3)[C@]3(O)C[C@H](OC(=O)[C@H](O)[C@@H](NC(=O)c4ccccc4)c4ccccc4)C(C)=C1C3(C)C)[C@]1(OC(C)=O)CO[C@@H]1C[C@@H]2O [Paclitaxel, reference compound]					0.8
